The source made the active and inactive calls. The rule behind the calls is not given here.
What was measured:
Canis familiaris [1] = species on record: Canis familiaris; test: Compound was evaluated for abolition of ventricular tachycardia (Number/total); + = slight degree; type: functional, organism-based; details: Canis lupus familiaris; Cardiac ventricle
Canis familiaris [2] = species on record: Canis familiaris; test: Effect of compound on myocardial conduction abnormal; No change.; type: functional, organism-based; details: Canis lupus familiaris; Myocardium
Canis familiaris [3] = species on record: Canis familiaris; test: Effect of compound on myocardial conduction normal (A-V, I-V); No change.; type: functional, organism-based; details: Canis lupus familiaris; Myocardium
Canis familiaris [4] = species on record: Canis familiaris; test: Effect of compound on myocardial conduction abnormal; ++ = moderate decrease; type: functional, organism-based; details: Canis lupus familiaris; Myocardium
Canis familiaris [5] = species on record: Canis familiaris; test: Increase in mean blood pressure on Ventricular Tachycardia (VT); (SL-Slight); type: functional, Canis lupus familiaris
In short: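 Pentobarbital-anesthetized dogs with infarction, given the drug intravenously. Mean arterial blood pressure was monitored continuously during ventricular tachycardia induced by three paced ventricular beats.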

Canis familiaris [6] = species on record: Canis familiaris; test: Compound was evaluated for abolition of ventricular tachycardia (Number/total);+ = slight degree; type: functional, organism-based; details: Canis lupus familiaris; Cardiac ventricle
In short: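 Dogs with 24-h myocardial infarction, anesthetized with 30 mg/kg iv sodium pentobarbital and given a left thoracotomy. Sustained ventricular tachycardia induced by three paced ventricular beats at 240–390/min. Compound given iv as a bolus in 50% ethanol. Pacing induction attempts repeated after dosing, up to 420/min. Abolition scored as number of dogs/total, with mean arterial pressure monitored.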

Canis familiaris [7] = species on record: Canis familiaris; test: Effect of compound on myocardial conduction abnormal; +++ = marked decrease; type: functional, organism-based; details: Canis lupus familiaris; Myocardium
In short: (§1)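 Pentobarbital-anesthetized dogs (30 mg/kg iv) with 24-h myocardial infarction, heart exposed by left thoracotomy. Recordings: lead II ECG, His bundle electrogram, and endocardial and epicardial electrodes over the infarct (abnormal tissue) plus a noninfarcted posterior epicardial reference (normal tissue). Atrial pacing from 180/min up to second-degree A-V block, before and after iv drug. Read-outs: intra-atrial, A-V nodal, His-Purkinje and ventricular conduction.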

Canis familiaris [8] = species on record: Canis familiaris; test: Effect of compound on myocardial conduction normal (A-V, I-V); […]; type: functional, organism-based; details: Canis lupus familiaris; Myocardium; in short: as §1
Canis familiaris [9] = species on record: Canis familiaris; test: Effect of compound on rate of induced ventricular tachycardia (VT) in dog; type: functional, Canis lupus familiaris, Cardiac ventricle
In short: (§2)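 Dogs with 24-h myocardial infarction under iv sodium pentobarbital (30 mg/kg), six per agent. Drug given as an iv bolus in 50% ethanol at 3 and 6 mg/kg; the reference agent was given iv at 2, 4 and 6 mg/kg. Sustained VT was induced by three paced ventricular beats at 240–390/min, with pacing retried up to 420/min after dosing. Read-outs were VT rate, abolition count and continuous mean arterial pressure.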

Canis familiaris [10] = species on record: Canis familiaris; test: Compound was tested for mean blood pressure on induced Ventricular Tachycardia (VT); type: functional, Canis lupus familiaris; in short: as §2
[11] = Compound was evaluated for abolition of ventricular tachycardia (Number/total); 0/6.; type: functional, tissue-based; details: Cardiac ventricle

Q: Which results are given for `O=C1C2CSCC1CN(Cc1ccccc1)C2` [listing 1 of 2 here]?
A: Abolition (Canis familiaris [1]): slight degree; Change in myocardial conduction (Canis familiaris [2]): inactive; Change in myocardial conduction (Canis familiaris [3]): inactive; Effect (Canis familiaris [4]): moderate decrease

Q: Which Mean blood pressure (Canis familiaris [5]) does the source give for `O=C1C2CSCC1CN(Cc1ccccc1)C2.[O-][Cl+3]([O-])([O-])O` here?
A: 15%

Q: For `O=C1C2CSCC1CN(Cc1ccccc1)C2` [listing 2 of 2 here], which Mean blood pressure (Canis familiaris [5]) is on record?
A: < 10%

Q: Which Abolition (Canis familiaris [6]) does the source give for `OC1(c2ccccc2)C2CSCC1CN(Cc1ccccc1)C2.[O-][Cl+3]([O-])([O-])O` (stereo not given) here?
A: slight degree

Q: And the Mean blood pressure (Canis familiaris [5])?
A: < 10%

Q: What about the Effect (Canis familiaris [7]) of the same molecule?
A: marked decrease

Q: And the Effect (Canis familiaris [8])?
A: marked decrease

Q: For `CCN(CC)CC(=O)Nc1c(C)cccc1C` [LIDOCAINE], which Rate (Canis familiaris [9]) is on record?
A: 315

Q: What about the Mean blood pressure (Canis familiaris [10]) of the same molecule?
A: 95 mmHg

Q: And the Ratio [11]?
A: inactive

Q: Which Rate (Canis familiaris [9]) does the source give for `[O-][Cl+3]([O-])([O-])O.c1ccc(CN2CC3CSCC(C3)C2)cc1` here?
A: 250

Q: What about the Mean blood pressure (Canis familiaris [10]) of the same molecule?
A: 112 mmHg

— ChEMBL document CHEMBL1122668, “Synthesis, conformational analysis, and antiarrhythmic properties of 7-benzyl-3-thia-7-azabicyclo[3.3.1]nonan-9-one, 7-benzyl-3-thia-7-azabicyclo[3.3.1]nonane hydroperchlorate, and 7-benzyl-9-phenyl-3-thia-7-azabicyclo[3.3.1]nonan-9-ol hydroperchlorate and derivatives: single-crystal X-ray …” (1984)
